This note sets out measurements from ChEMBL document CHEMBL4725350, “2-Oxaadamant-1-yl Ureas as Soluble Epoxide Hydrolase Inhibitors: In Vivo Evaluation in a Murine Model of Acute Pancreatitis” (J Med Chem, 2020).

≈ marks a conversion by molar mass, not a printed value. Calls of active or inactive are those of the source. The calls are words filed in the database; no cut-off is given here.

A short description of data set [1]: Stability in human liver microsomes assessed as parent compound remaining measured after 60 mins in presence of NADPH by LC-MS/MS analysis. In kind it is ADME, Microsome. The conditions noted are these: read-out: Stabilty. Summed up: (§1)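 Compound is incubated at 37 °C with human, mouse or rat liver microsomes in 50 mM phosphate buffer pH 7.4. […] Samples at 0–60 min are quenched into acetonitrile; percent parent remaining at 60 min is reported. Testosterone is the positive control.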

For a further data set, the system named is THLE-2. Description: Cytotoxicity against human THLE-2 cells assessed as reduction in cell viability measured after 72 hrs by ATPlite assay. The conditions noted are these: thle-2, 72 h, read-out: LC50 (the source's name). In kind it is cell-based. Summed up: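 THLE-2 cells were grown in BEGM with 0.7 μg/mL phosphoethanolamine, 0.5 ng/mL EGF and 10% FBS, plated at 10,000 cells/well and left to adhere for 24 h. Cells were exposed to 0–100 μM final (1% DMSO) for 72 h at 37 °C, 5% CO2.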

A further data set is described as follows: physchem. The conditions noted are these: 1% DMSO/99% PBS buffer solution.
The nature of data set [2]: Stability in rat liver microsomes assessed as parent compound remaining measured after 60 mins in presence of NADPH by LC-MS/MS analysis. In kind it is ADME, Microsome. The conditions noted are these: read-out: Stabilty. Summed up: as §1
The nature of data set [3]: Stability in mouse liver microsomes assessed as parent compound remaining measured after 60 mins in presence of NADPH by LC-MS/MS analysis. Format: ADME, Microsome. The conditions noted are these: read-out: Stabilty. The gist of the method: as §1
The target in data set [4] is T1, Bifunctional epoxide hydrolase 2 (Mus musculus, UniProt P34914).
T1 sequence (P34914 whole entry): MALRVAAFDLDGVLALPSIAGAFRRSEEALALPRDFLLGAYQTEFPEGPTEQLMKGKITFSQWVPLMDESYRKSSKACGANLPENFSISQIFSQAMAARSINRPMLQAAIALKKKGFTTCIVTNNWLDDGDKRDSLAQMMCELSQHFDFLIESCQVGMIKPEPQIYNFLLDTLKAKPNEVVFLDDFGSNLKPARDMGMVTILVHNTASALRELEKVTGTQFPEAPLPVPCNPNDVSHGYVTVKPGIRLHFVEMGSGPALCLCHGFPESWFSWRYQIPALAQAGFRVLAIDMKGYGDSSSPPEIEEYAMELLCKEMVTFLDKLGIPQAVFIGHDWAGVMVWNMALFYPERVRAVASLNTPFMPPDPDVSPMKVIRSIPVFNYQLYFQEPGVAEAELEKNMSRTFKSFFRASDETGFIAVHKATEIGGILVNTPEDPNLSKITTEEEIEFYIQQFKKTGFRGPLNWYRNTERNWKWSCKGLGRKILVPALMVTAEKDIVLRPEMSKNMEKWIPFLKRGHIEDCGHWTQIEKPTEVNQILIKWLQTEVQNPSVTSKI
The data set is described as follows: Inhibition of recombinant mouse soluble epoxide hydrolase using CMNPC as substrate preincubated for 5 mins followed by substrate addition and measured at 30 secs interval for 10 mins by fluorescence assay. The gist of the method: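 Purified recombinant enzyme was preincubated with inhibitor (0.4–100,000 nM final) for 5 min at 30 °C in 100 mM sodium phosphate, pH 7.4, with 0.1 mg/mL BSA and 1% DMSO. CMNPC was added at 5 μM final. 6-Methoxynaphthaldehyde fluorescence (ex 330/em 465 nm) was read every 30 s for 10 min. IC50 values are averages of three replicates.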

Data set [5] concerns the target T2, Bifunctional epoxide hydrolase 2 (Homo sapiens, UniProt P34913).
T2 sequence (P34913 whole entry): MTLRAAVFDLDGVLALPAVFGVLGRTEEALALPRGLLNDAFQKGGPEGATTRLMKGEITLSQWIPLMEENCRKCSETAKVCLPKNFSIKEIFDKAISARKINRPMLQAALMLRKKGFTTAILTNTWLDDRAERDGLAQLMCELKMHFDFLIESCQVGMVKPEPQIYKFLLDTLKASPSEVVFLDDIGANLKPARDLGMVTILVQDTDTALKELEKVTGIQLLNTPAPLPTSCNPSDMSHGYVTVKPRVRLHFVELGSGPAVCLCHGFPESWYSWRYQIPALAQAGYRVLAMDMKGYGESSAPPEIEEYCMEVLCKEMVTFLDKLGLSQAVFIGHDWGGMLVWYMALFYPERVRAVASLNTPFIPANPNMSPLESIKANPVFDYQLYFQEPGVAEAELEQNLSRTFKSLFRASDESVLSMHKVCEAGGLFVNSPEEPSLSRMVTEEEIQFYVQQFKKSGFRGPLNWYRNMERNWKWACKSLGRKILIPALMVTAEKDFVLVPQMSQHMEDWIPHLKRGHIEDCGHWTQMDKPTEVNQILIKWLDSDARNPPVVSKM
Description: Inhibition of recombinant human soluble epoxide hydrolase using CMNPC as substrate preincubated for 5 mins followed by substrate addition and measured at 30 secs interval for 10 mins by fluorescence assay.

Data set [6] in a line: Apparent permeability across apical to basolateral side in human Caco-2 cells at 10 uM measured after 2 hrs by LC-MS/MS analysis. The conditions noted are these: caco-2, 2 h.
The nature of data set [7]: Apparent permeability across basolateral to apical side in human Caco-2 cells at 10 uM measured after 2 hrs by LC-MS/MS analysis. The conditions noted are these: caco-2, 2 h.
Data set [8] is described as follows: Efflux ratio of apparent permeability across basolateral to apical side over apical to basolateral side in human Caco-2 cells at 10 uM measured after 2 hrs by LC-MS/MS analysis.
In data set [9] the target is T3, Polyunsaturated fatty acid 5-lipoxygenase (Homo sapiens) (UniProt P09917).
T3 sequence (whole entry): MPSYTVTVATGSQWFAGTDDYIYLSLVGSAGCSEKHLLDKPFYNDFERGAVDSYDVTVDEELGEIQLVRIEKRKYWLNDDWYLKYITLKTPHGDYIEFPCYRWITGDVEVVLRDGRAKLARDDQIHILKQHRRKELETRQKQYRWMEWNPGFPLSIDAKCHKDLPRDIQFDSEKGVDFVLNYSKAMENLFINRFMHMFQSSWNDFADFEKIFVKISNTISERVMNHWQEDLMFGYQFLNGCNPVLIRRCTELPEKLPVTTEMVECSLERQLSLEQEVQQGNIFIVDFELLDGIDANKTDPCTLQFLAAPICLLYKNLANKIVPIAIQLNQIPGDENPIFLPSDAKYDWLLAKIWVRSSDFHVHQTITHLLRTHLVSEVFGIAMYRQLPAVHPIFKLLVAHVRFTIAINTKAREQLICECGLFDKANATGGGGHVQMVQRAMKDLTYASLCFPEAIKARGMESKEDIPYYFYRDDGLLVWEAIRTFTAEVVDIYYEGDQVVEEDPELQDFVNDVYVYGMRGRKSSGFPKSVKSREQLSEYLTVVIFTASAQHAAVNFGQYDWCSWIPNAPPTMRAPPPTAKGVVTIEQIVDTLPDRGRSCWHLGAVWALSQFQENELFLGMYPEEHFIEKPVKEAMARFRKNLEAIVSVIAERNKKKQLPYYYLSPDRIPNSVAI
Description: Inhibition of recombinant human full-length LOX5 (1 to 674 residues) expressed in insect cells using arachidonic acid as substrate preincubated for 10 mins followed by substrate addition measured after 20 mins by H2DCFDA probe based fluorescence assay. The conditions noted are these: time 30.0 min.

For data set [10], the target named is T4, Prostaglandin G/H synthase 2 (Homo sapiens) (UniProt P35354).
T4 sequence (whole entry): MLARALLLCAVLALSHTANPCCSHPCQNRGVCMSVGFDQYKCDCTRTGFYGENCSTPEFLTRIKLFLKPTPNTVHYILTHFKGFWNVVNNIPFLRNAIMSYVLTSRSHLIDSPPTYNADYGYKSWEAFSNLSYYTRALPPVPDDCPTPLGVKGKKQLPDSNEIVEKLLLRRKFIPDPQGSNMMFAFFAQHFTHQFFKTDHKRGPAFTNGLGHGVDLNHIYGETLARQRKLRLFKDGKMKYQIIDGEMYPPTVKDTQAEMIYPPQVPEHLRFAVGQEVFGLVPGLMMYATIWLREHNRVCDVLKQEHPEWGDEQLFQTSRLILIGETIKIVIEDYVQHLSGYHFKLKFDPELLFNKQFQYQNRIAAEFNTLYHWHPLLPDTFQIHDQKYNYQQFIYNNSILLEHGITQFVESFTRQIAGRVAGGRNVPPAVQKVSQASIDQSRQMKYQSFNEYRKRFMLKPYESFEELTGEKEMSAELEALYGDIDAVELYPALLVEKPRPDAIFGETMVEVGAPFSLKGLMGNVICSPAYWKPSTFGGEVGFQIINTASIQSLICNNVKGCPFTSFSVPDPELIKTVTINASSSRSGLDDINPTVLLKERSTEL
The data set is described as follows: Inhibition of recombinant human COX2 using arachidonic acid as substrate measured after 5 mins by fluorescence assay.

The nature of data set [11]: Cytotoxicity against human PBMC assessed as reduction in cell viability measured after 72 hrs by ATPlite assay. The conditions noted are these: read-out: LC50 (the source's name).

Regarding `CC(=O)c1ccc(N2CCC(NC(=O)NC34CC5CC(CC(C5)O3)C4)CC2)cc1`, the remaining at 1 h came to 40% in data set [1], 84% in data set [2] and 73% in [3]. The CC50 in the data set with THLE-2 was over 100000 nM. Moreover, the kinetic solubility at 2 h in the data set “physchem” worked out at 81.5 µM (≈ 32.4 µg/mL). Besides, in data set [4], the IC50 was determined as 107 nM.
Regarding `O=C(NC1CCN(C(=O)C2CCOCC2)CC1)NC12CC3CC(CC(C3)O1)C2`, the IC50 in data set [5] is 491 nM; in data set [4] it was 512 nM.
For `O=C(Nc1nc2ccccc2s1)NC12CC3CC(CC(C3)O1)C2`, in that order: 782 nM and 14700 nM.
For the compound `O=C(Nc1ccc(Cl)c(C(F)(F)F)c1)NC12CC3CC(CC(C3)O1)C2`, the IC50 in data set [5] came to 19.7 nM; in data set [4], 344 nM.
On to `O=C(NC1CCN(C(=O)C2CC2)CC1)NC12CC3CC(CC(C3)O1)C2`, for which the IC50 in data set [5] was found to be 213 nM; in [4], 130 nM.
Consider `CS(=O)(=O)N1CCC(NC(=O)NC23CC4CC(CC(C4)O2)C3)CC1`, for which the results for the IC50 in data set [5] and in [4] were 247 nM and 174 nM, respectively.
As for `O=C(Nc1ccon1)NC12CC3CC(CC(C3)O1)C2`, the half-inhibitory concentration (IC50) in data set [5] is 911 nM; in [4] it was 3850 nM.
Take `O=C(NC12CC3CC(CC(C3)O1)C2)N[C@H]1CC[C@H](Oc2ccc(C(=O)O)cc2)CC1`: the Papp in data set [6] worked out at 0.14 ×10⁻⁶ cm/s; in data set [7], 7.55 ×10⁻⁶ cm/s. In data set [5], the IC50 was 9 nM. The compound further yielded a solubility (kinetic) at 2 h in “physchem” of over 100 µM. Moreover, the efflux ratio at 2 h, 10 µM in data set [8] is 55.4.
Turning to `O=C(NC1CCN(C(=O)c2cccnc2)CC1)NC12CC3CC(CC(C3)O1)C2`, the results for the IC50 in data set [5] and in [4] were 159 nM and 291 nM, respectively.
`O=C(Nc1ccc(F)c(F)c1F)NC12CC3CC(CC(C3)C1)C2`: the values for the Papp in [6] and in data set [7] were 0.67 ×10⁻⁶ cm/s and 0.46 ×10⁻⁶ cm/s, respectively. For the same compound, the kinetic solubility at 2 h in the data set “physchem” worked out at 16 µM (≈ 5.19 µg/mL).
As for `O=C(Nc1ccc(F)c(F)c1F)NC12CC3CC(CC(C3)O1)C2`, the Papp in data set [6] is 16.8 ×10⁻⁶ cm/s; in [7], 15.1 ×10⁻⁶ cm/s. In the data set “physchem”, the solubility (kinetic) at 2 h was found to be 27 µM (≈ 8.81 µg/mL). Moreover, the IC50 in [4] stood at 553 nM.
Regarding `CCC(=O)N1CCC(NC(=O)NC23CC4CC(CC(C4)O2)C3)CC1`, the results for the IC50 in [5] and in [4] were 356 nM and 234 nM, respectively. Besides, the inhibition result in [9] and in [10] was “inactive” throughout.
For the compound `O=C(Nc1cccc(S(F)(F)(F)(F)F)c1)NC12CC3CC(CC(C3)O1)C2`, the values for the IC50 in data set [5] and in data set [4] were 35.9 nM and 723 nM, respectively.
For `O=C(Nc1cc(Cl)cc(OC(F)(F)F)c1)NC12CC3CC(CC(C3)O1)C2`, in that order: 52.6 nM and 1860 nM.
For `CNc1nc(C)nc(N2CCC(NC(=O)NC34CC5CC(CC(C5)O3)C4)CC2)n1`, in that order: 496 nM and 365 nM.
Consider `O=C(Nc1ncncn1)NC12CC3CC(CC(C3)O1)C2`, for which the IC50 in data set [5] was found to be 1450 nM.
For the compound `O=C(NC1CCN(C(=O)c2ccccc2F)CC1)NC12CC3CC(CC(C3)O1)C2`, the remaining at 1 h in data set [1] was 30.2%; in data set [2], 19.3%; in [3] it was 39.5%. Also, the CC50 is over 100000 nM in the data set on THLE-2 and over 20000 nM in data set [11]. In addition, the inhibition result in data set [9] and in data set [10] was “inactive” throughout. Also, the kinetic solubility at 2 h in “physchem” is over 100 µM. Moreover, in data set [4], the IC50 came to 75.9 nM.
As to `O=C(NC1CCN(Cc2ccccc2)CC1)NC12CC3CC(CC(C3)O1)C2`, in data set [5], the IC50 was determined as 1090 nM.
